OX1R antag-1: antagonists of human orexin 1 receptor | inhibition, % at 5 µM | hit rate 0.43% among 330,000 | CHO/OX1R cells, Fluo-8 calcium fluorescence, orexin A | O43613 | AID 434989;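 active = inhibition above its plate's threshold, mean inhibition of all tested compounds on the plate plus 3 SD, cut at about 37% in these data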;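 also: 0% = orexin A challenge wells and 100% = SB-334867-A antagonist wells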
TAAR1 ag: human TAAR1 agonism | Q96RJ0 | CHO RD-HGA16 TAAR1, Fluo-8 calcium fluorescence; vehicle wells 0%, saturating PEA agonist 100% | activation, % at 3 µM | hit rate 0.99% among 360,000 | AID 624467;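 active = activation above the mean activation of all test compounds in the run plus 3 SD, cut at about 38% in these data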
Target sequence (Q96RJ0 whole entry, looked up): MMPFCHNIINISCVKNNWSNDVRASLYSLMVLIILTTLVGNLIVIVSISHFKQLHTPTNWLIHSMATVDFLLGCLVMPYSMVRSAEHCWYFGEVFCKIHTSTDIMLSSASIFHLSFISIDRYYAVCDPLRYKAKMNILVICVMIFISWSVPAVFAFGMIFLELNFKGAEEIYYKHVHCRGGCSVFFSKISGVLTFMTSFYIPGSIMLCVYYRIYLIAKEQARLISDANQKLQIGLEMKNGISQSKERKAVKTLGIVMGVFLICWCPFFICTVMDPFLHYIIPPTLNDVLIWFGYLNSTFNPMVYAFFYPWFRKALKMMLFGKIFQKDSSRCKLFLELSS
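Assay system: CHO-derived RD-HGA16 cells with stable Gα16 and human TAAR1; timing: 17-24 h seeding, 75 min 37 °C dye, 30 min RT; read-out: % activation from peak over basal fluorescence ratio, DMSO-to-PEA scaled; measured by: kinetic Fluo-8 calcium fluorescence; benchmarks: low control DMSO, high control PEA (EC100); doses: 3 µM single concentration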
GalR3 antag: antagonists of human GalR3; hit rate 0.44% among 360,000; inhibition, % at 3 µM; HEK293 GalR3-CNG cAMP membrane potential fluorescence; galR3 body fused to GalR1 C-terminus; O60755; AID 651719;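 active = inhibition above the screen-wide average plus 3 SD, cut at about 13% in these data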;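 also: forskolin and galanin both at EC90 stimulate the cells; cAMP rise reported by CNG channel membrane potential dye signal; 0% = forskolin plus galanin with DMSO and 100% = forskolin alone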
Target sequence (O60755 1-299 limits assumed): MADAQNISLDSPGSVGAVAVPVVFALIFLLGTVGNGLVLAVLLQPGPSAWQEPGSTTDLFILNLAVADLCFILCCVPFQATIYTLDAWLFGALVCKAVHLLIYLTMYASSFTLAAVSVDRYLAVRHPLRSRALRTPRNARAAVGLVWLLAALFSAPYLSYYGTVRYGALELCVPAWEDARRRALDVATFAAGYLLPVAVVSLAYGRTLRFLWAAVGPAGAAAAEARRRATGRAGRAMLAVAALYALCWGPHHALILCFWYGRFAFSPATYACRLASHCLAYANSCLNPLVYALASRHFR
TAAR1 antagonist: antagonists of human TAAR1; Q96RJ0; inhibition, % at 3 µM; hit rate 1.5% among 360,000; CHO RD-HGA16 TAAR1, Fluo-8 calcium fluorescence, antagonist;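 active = inhibition above a per-plate cutoff, the mean inhibition of test compounds on that plate plus 3 SD, cut at about 49% in these data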;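 also: 0% = DMSO plus EC80 beta-PEA response and 100% = DMSO alone without agonist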
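Test system – hTAAR1-expressing CHO RD-HGA16 cells, Gα16-coupled · Also added – β-PEA at EC80 concentration, post-compound challenge · Compound – 3 µM, single point · Incubation – dye loading 75 min at 37 °C, then 30 min room temperature · Measured by – Fluo-8 intracellular calcium dye fluorescence, real-time kinetic reads · Benchmarks – vehicle and agonist controls · Replicates – singlicate, one well per test compound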
CHO parental Ca: signal in parental CHO cells, OX1R antagonist counter-screen. parental CHO-K1, ATP-induced calcium, Fluo-8 fluorescence. inhibition, % at 5.6 µM. hit rate 0.63% among 330,000. AID 463079;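 active = inhibition above that plate's mean sample inhibition plus 3 SD, cut at about 26% in these data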;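 also: 0% = ATP-challenged DMSO wells and 100% = DMSO wells without ATP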
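Assay system – parental CHO cells · Reagent – ATP stimulus · Detection – intracellular calcium via Fluo-8 no-wash fluorescent dye · Evaluation – percent inhibition of ATP-evoked calcium rise, normalized to controls · Controls – ATP wells versus no-ATP DMSO wells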
OX1R antag-2: OX1R (human) antagonism | O43613 | OX1R-expressing cells, FRET antagonist read-out | inhibition, % at 6.6 µM | hit rate 1.8% among 330,000 | AID 485270; in the data active = inhibition mostly above about 38%, no sharp cut-off; inactive = mostly below about 40%;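 also: 0% = agonist challenge alone and 100% = reference antagonist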
* = called active by the depositor; / = no result given. Rows were chosen to be rich in hits. Some 4.3% of all compounds tested hit in one or more screens of this group.

SMILES	OX1R antag-1	TAAR1 ag	GalR3 antag	TAAR1 antagonist	CHO parental Ca	OX1R antag-2
CC[n+]1c(-c2ccccc2)c2cc(N)ccc2c2ccc(N)cc21	/	1.7	-1.4	-14.9	/	/
C[C@@H]1O[C@@H](O[C@H]2C[C@@H](O)[C@]3(CO)[C@H]4[C@H](O)C[C@]5(C)[C@@H](C6COC(=O)C6)CC[C@]5(O)[C@@H]4CC[C@]3(O)C2)[C@H](O)[C@H](O)[C@H]1O (stereo partly drawn)	-0.5	2.4	21.5*	-40.4	-0.6	8.7
Cc1cc(/C=C2\C(=O)NC(=O)N(c3cccc(F)c3)C2=O)c(C)n1-c1cc(C(=O)O)cc(C(=O)O)c1	1.7	11.9	0.6	-16.4	-4.5	8.6
CC1CCCN(CC(=O)c2ccc(Cl)c(Cl)c2)C1 (stereo not drawn)	10.3	41.8*	-7.1	6.1	-5.9	7.1
Cc1nc2cc([N+](=O)[O-])ccc2c(=O)n1-c1ccccc1[N+](=O)[O-]	-18.9	1.8	-7.7	8.4	-8.9	53.1*
C=CCn1c(O)c(N=Nc2c(C)n(C)n(-c3ccccc3)c2=O)c(=O)[nH]c1=S	-8.0	0.1	-3.4	7.5	-6.3	58.4
COc1cc(/C=C(/C)[N+](=O)[O-])ccc1OCc1ccccc1Cl	37.2	/	/	/	54.3*	29.1
CCCCNC(C)Cc1ccccc1 (stereo not drawn)	-5.0	0.6	-5.0	2.1	-1.9	11.3
COc1cc2c(c(OC)c1O)-c1ccc(OC)c(=O)cc1C(NC(=O)C(F)(F)F)CC2 (stereo not drawn)	/	1.3	0.4	-6.0	/	/
Cc1cccc2nc(-c3ccccc3)c(-c3ccc(CN4CCC(n5c(=O)[nH]c6cc(Cl)ccc65)CC4)cc3)nc12	/	-0.2	-7.8	-18.4	/	/
Cc1ccc(OC(=O)N(C)C[C@H]2OCc3cnnn3CCCC(=O)N([C@H](C)CO)C[C@H]2C)cc1	/	3.0	-6.5	-36.9	/	/
Oc1ccc(-[n+]2c(-c3ccccc3)cc(-c3ccccc3)cc2-c2ccccc2)cc1	36.5	2.5	-2.3	31.2	43.7*	20.1
CCOC(=O)C1CCCN(c2ccc([N+](=O)[O-])c3nonc23)C1 (stereo not drawn)	/	225.2*	-6.3	71.5*	/	/
CCc1cc(OC)c(CCN)cc1OC	/	23.2	-5.6	8.8	/	/
CC1CCCN(c2ccc(C(=O)N3CCC4(CC3)OCCO4)cc2[N+](=O)[O-])C1 (stereo not drawn)	-15.2	3.4	5.2	-13.0	1.5	11.3
CC[C@@]1(O)C(=O)OCc2c1cc1n(c2=O)Cc2cc3c(NC(=O)CN)cccc3nc2-1	10.8	-0.4	-9.9	-2.7	-5.8	38.2*
Cc1cccc(NP(=O)(Oc2ccccc2F)Oc2ccccc2F)c1	-10.9	3.5	-2.3	53.1*	-7.2	9.0
COc1ccc(-c2ccc3c(c2)CNCc2cnnn2-3)cc1	/	1.8	-1.6	20.6	/	/
COC1C(C)OC(OC2CC(C)(O)Cc3cc4c(c(O)c32)C(=O)c2c(O)cc3c(c2C4=O)OC2OC3(C)C(O)C(N(C)C)C2O)C(OC)C1(C)OC (stereo not drawn)	/	47.1*	-5.2	39.3	/	/
O=c1[nH]c2cc(Cl)ccc2n1C1CCN(Cc2ccc(-c3nc4ccc(F)cc4nc3-c3ccccc3)cc2)CC1	/	1.5	-6.3	-27.2	/	/
COc1ccc(CC(C)NCCC(c2ccccc2)c2ccccc2)cc1 (stereo not drawn)	-8.5	42.5*	-14.9	42.6	2.2	7.5
COc1ccccc1OP(=O)(Nc1cccnc1)Oc1ccccc1OC	-4.2	15.3	-2.7	59.7*	-9.9	9.8
CCC1(Cc2ccccc2)C(=O)NC(=S)N(C)C1=O (stereo not drawn)	/	4.8	-0.9	-22.4	/	/
O=c1[nH]c(=O)n(-c2ccccc2)c(O)c1/C=C/C=Nc1ccccc1	5.6	13.4	-2.0	6.4	0.2	16.1
C[C@]12CC[C@H](O)CC1=CC[C@@H]1[C@@H]2CC[C@]2(C)C(=O)CC[C@@H]12	-4.9	6.7	/	-20.7	-8.2	14.5
SMILES	OX1R antag-1	TAAR1 ag	GalR3 antag	TAAR1 antagonist	CHO parental Ca	OX1R antag-2
Cc1cccc(N=C2c3cc([N+](=O)[O-])ccc3-c3c2cc([N+](=O)[O-])cc3[N+](=O)[O-])c1	/	3.6	-2.6	-15.5	/	/
Cc1cc(C)cc(-n2c(C)cc(/C=C3\C(=O)NC(=O)N(C)C3=O)c2C)c1	-27.7	38.0*	-0.2	-16.1	-21.8	14.2
O=C1NS(=O)c2cc([N+](=O)[O-])cc([N+](=O)[O-])c21 (stereo not drawn)	-0.6	10.2	-2.5	-10.5	-8.2	67.4*
C[C@]12CC[C@H](O)CC1=CCC1C2CC[C@]2(C)C(=O)[C@H](Br)CC12 (stereo partly drawn)	6.4	11.9	-5.1	58.6*	-14.7	6.6
O=c1[nH]c(=O)n(C2CCCCC2)c(O)c1/C=C/C=Nc1ccccc1	3.3	38.5*	2.9	43.4	-4.1	23.8
CC(C)C(CN1CCC(C)(c2cccc(O)c2)[C@@H](C)C1)NC(=O)C1Cc2ccc(O)cc2CN1 (stereo partly drawn)	/	1.7	0.0	1.3	/	/
COC(=O)C1=C(c2cccc(C#N)c2)C[C@@H]2CC[C@H]1N2C(=O)NCCNC(C)=O	-5.1	1.8	-1.9	8.1	3.0	8.2
Cc1c(N=Nc2c(O)[nH]c(=S)[nH]c2=O)c(=O)n(-c2ccccc2)n1C	1.8	-2.4	-12.7	23.9	-9.2	76.6*
Cc1ccc(NP(=O)(Oc2ccccc2F)Oc2ccccc2F)cc1C	-25.6	12.9	0.9	12.6	-5.0	13.8
CC1(C)C(=O)C=C[C@]2(C)[C@H]3CC[C@@]4(C)[C@H](c5ccoc5)OC(=O)[C@H]5O[C@]54[C@]3(C)[C@H](O)C[C@@H]12	-17.6	/	/	/	2.6	11.3
COC(=O)c1ccc(N2CCN(C)CC2)c([N+](=O)[O-])c1	-22.2	1.4	-4.2	11.1	-16.6	44.5*
Cc1ccc(N2Cc3ccccc3-n3nncc3C2)cc1	/	-0.2	-6.2	-15.8	/	/
Cn1c(=O)[nH]c2nncnc2c1=O	4.7	-0.6	-2.2	-9.0	-2.0	70.1*
COc1ccc(-[n+]2c(-c3ccccc3)cc(-c3ccccc3)cc2-c2ccccc2)cc1	0.8	14.2	-13.7	11.6	21.9	24.6
C=CCCC1(C(C)C)C(=O)NC(=S)NC1=O	/	0.9	-2.2	-6.0	/	/
CCC(=NCCOc1ccc(Cl)cc1)c1c(O)n(C)c(=O)n(C)c1=O	53.6*	13.9	-0.2	26.6	50.1*	19.4
O=P(Nc1ccccc1)(Nc1ccccc1)Oc1ccc(Cl)cc1	-12.6	/	/	/	-23.1	4.1
CCC1(OC(=O)CN)C(=O)OCc2c1cc1n(c2=O)Cc2cc3ccccc3nc2-1 (stereo not drawn)	-7.9	/	/	/	-12.6	55.8*
